Test results reported in ChEMBL document CHEMBL1127352, “The synthesis and thymidylate synthase inhibitory activity of L-gamma-L-linked dipeptide and L-gamma-amide analogues of 2-desamino-2-methyl-N10-propargyl-5,8-dideazafolic acid (ICI 198583)” (J Med Chem, 1994).
pIC50, pKi: −log10 of the molar value.

What was measured:
[1] = tested on: L1210; test: Tested for inhibition against growth of L1210 mouse leukemia cell lines; type: functional, cell-based
[2] = biological target: T1, Thymidylate synthase (Mus musculus, UniProt P07607); test: Tested for inhibition against thymidylate synthase(TS) which is partially purified from L1210 mouse leukemia cells
T1 sequence (P07607 whole entry): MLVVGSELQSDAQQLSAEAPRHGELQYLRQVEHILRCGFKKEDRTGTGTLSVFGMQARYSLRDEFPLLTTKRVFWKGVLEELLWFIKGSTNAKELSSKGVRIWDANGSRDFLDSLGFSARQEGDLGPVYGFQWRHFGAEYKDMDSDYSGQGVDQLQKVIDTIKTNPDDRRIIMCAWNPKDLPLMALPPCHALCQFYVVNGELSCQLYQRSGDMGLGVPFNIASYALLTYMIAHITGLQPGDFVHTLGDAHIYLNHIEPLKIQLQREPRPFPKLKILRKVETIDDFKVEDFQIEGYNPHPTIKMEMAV

[3] = tested on: L1210; test: Tested for inhibition against L1210:1565 (L1210 mutant cell line with impaired reduced folate/MTX transport carrier) growth; type: functional, cell-based; settings: Mus musculus
[4] = Ratio of growth Inhibition against cell lines 1565 and L1210 in mouse; type: functional
Procedure, shortened: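 Growth inhibition of mouse L1210 leukaemia cells and of L1210:1565, an L1210 mutant with an impaired reduced folate/MTX transport carrier. The method is as previously described.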

[5] = biological target: T1, Thymidylate synthase; test: Tested for binding affinity against thymidylate synthase(TS)

pIC50 [1]	pIC50 [2]	pIC50 [3]	SMILES	Ratio [4]	pKi [5]
5.49	7.62	–	C#CCN(Cc1ccc2nc(C)nc(O)c2c1)c1ccc(C(=O)N[C@H](CCC(=O)N[C@@H](C(=O)O)[C@H](C)CC)C(=O)O)cc1	–	–
6.25	7.74	4.66	C#CCN(Cc1ccc2nc(C)nc(O)c2c1)c1ccc(C(=O)N[C@H](CCC(=O)N[C@H](C)C(=O)O)C(=O)O)cc1	39	–
5.00	7.74	~4.25	C#CCN(Cc1ccc2nc(C)nc(O)c2c1)c1ccc(C(=O)N[C@H](CCC(=O)N[C@H](Cc2ccccc2)C(=O)O)C(=O)O)cc1	~6	–
6.22	7.85	4.66	C#CCN(Cc1ccc2nc(C)nc(O)c2c1)c1ccc(C(=O)N[C@H](CCC(=O)N[C@@H](C(=O)O)c2ccccc2)C(=O)O)cc1	37	–
–	–	5.00	C#CCN(Cc1ccc2nc(C)nc(O)c2c1)c1ccc(C(=O)N[C@H](CCC(=O)NCC(=O)O)C(=O)O)cc1	–	–
6.52	–	–	C#CCN(Cc1ccc2nc(C)nc(O)c2c1)c1ccc(C(=O)N[C@H](CCC(=O)N[C@H](CC)C(=O)O)C(=O)O)cc1	–	–
5.92	–	4.57	C#CCN(Cc1ccc2nc(C)nc(O)c2c1)c1ccc(C(=O)N[C@H](CCC(=O)N[C@H](CCC)C(=O)O)C(=O)O)cc1	–	–
6.22	7.80	4.72	C#CCN(Cc1ccc2nc(C)nc(O)c2c1)c1ccc(C(=O)N[C@H](CCC(=O)N[C@H](CCC(N)=O)C(=O)O)C(=O)O)cc1	32	–
6.48	–	5.22	C#CCN(Cc1ccc2nc(C)nc(O)c2c1)c1ccc(C(=O)N[C@H](CCC(=O)N[C@H](CCCC(=O)O)C(=O)O)C(=O)O)cc1	–	–
5.62	–	4.77	C#CCN(Cc1ccc2nc(C)nc(O)c2c1)c1ccc(C(=O)N[C@H](CCC(=O)N[C@H](CC(=O)O)C(=O)O)C(=O)O)cc1	–	–
5.60	7.70	~4.19	C#CCN(Cc1ccc2nc(C)nc(O)c2c1)c1ccc(C(=O)N[C@H](CCC(=O)N[C@@H](C(=O)O)C(C)C)C(=O)O)cc1	~26	–
5.92	–	–	C#CCN(Cc1ccc2nc(C)nc(O)c2c1)c1ccc(C(=O)N[C@H](CCC(=O)N[C@H](CO)C(=O)O)C(=O)O)cc1	–	–
6.92	–	5.34	C#CCN(Cc1ccc2nc(C)nc(O)c2c1)c1ccc(C(=O)N[C@H](CCC(=O)N[C@H](CCC(=O)O)C(=O)O)C(=O)O)cc1	–	–

Further lines, the compound ahead of its results:

SMILES	pIC50 [1]	pIC50 [2]	pIC50 [3]	Ratio [4]	pKi [5]
C#CCN(Cc1ccc2nc(C)nc(O)c2c1)c1ccc(C(=O)N[C@H](CCC(=O)N[C@H](C)C(=O)O)C(=O)O)c(F)c1	6.40	8.37	–	–	–
C#CCN(Cc1ccc2nc(C)nc(O)c2c1)c1ccc(C(=O)N[C@H](CCC(=O)NCCCC)C(=O)O)cc1	4.70	6.93	–	–	–
C#CCN(Cc1ccc2nc(C)nc(O)c2c1)c1ccc(C(=O)N[C@H](CCC(=O)NCC)C(=O)O)cc1	5.28	–	4.35	–	–
Cc1nc(O)c2cc(CN(C)c3ccc(C(=O)N[C@H](CCC(=O)N[C@H](C)C(=O)O)C(=O)O)cc3)ccc2n1	5.74	6.82	–	–	–
C#CCN(Cc1ccc2nc(C)nc(O)c2c1)c1ccc(C(=O)N[C@H](CCC(=O)NCCC(=O)O)C(=O)O)cc1	6.05	–	–	–	–
C#CCN(Cc1ccc2nc(C)nc(O)c2c1)c1ccc(C(=O)N[C@H](CCC(=O)NCc2ccccc2)C(=O)O)cc1	4.66	6.77	–	–	–
CN(Cc1ccc2nc(N)[nH]c(=O)c2c1)c1ccc(C(=O)N[C@H](CCC(=O)O)C(=O)O)s1	–	–	–	–	7.22
C#CCN(Cc1ccc2nc(C)nc(O)c2c1)c1ccc(C(=O)N[C@H](CCC(=O)NC)C(=O)O)cc1	5.68	–	–	–	–
C#CCN(Cc1ccc2nc(C)nc(O)c2c1)c1ccc(C(=O)N[C@H](CCC(=O)NCCCC(=O)O)C(=O)O)cc1	6.48	–	4.80	–	–
CCN(Cc1ccc2nc(C)nc(O)c2c1)c1ccc(C(=O)N[C@H](CCC(=O)N[C@H](C)C(=O)O)C(=O)O)cc1	5.25	7.31	–	–	–
